Laboratory results from ChEMBL document CHEMBL1122650, “Synthesis and central nervous system properties of 2-[(alkoxycarbonyl)amino]-4(5)-phenyl-2-imidazolines” (J Med Chem, 1984).
Active and inactive are the calls of the source. The calls are words filed in the database; no cut-off is given here.

Columns and labels:
Mus musculus [1] = test: Compound was evaluated in vivo for reserpine hypothermia after oral administration in mouse. Minimum active dose was reported, with the percent reversal at 10 mg/kg in parenthesis.; assay type: functional
How it was run: (§1)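 Male HLa (ICR) BR mice (18-24 g), groups of eight, dosed ip with 5 mg/kg reserpine 2 h before oral test compound given as aqueous solution. Rectal temperature measured hourly; 1-4-h thermia assessed by analysis of variance.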

Mus musculus [2] = species: Mus musculus; test: Mouse behavior activity was determined; D = Depressant; assay type: functional, organism-based
How it was run: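 Male Simonsen (ICR) fBR mice (18-24 g) given 3, 10, 30, 100, 300 or 1000 mg/kg ip as aqueous solution and observed for behaviour in groups of three.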

[3] = Compound was evaluated for lethal dose in mouse in groups of ten (values in parentheses indicates 95% confidence limits); assay type: toxicity, organism-based; conditions: in vivo
Mus musculus [4] = species: Mus musculus; test: Righting ability was determined in mice […] rapid rolling (aroused); assay type: functional
How it was run: (§2)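 Male Simonsen (ICR) fBR mice, 18-24 g, groups of ten, dosed with aqueous compound. Righting ability checked before (unaroused) and after (aroused) rapid rolling in the hand; ED50 by Litchfield-Wilcoxon method.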

Mus musculus [5] = species: Mus musculus; test: Righting ability was determined in mice before rapid rolling (unaroused); assay type: functional; how it was run: as §2
Mus musculus [6] = species: Mus musculus; test: Compound was evaluated for maximal electroshock antagonism (MES) against mice (values in parentheses indicates 95% confidence limits); assay type: functional
How it was run: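 Male HLa (ICR) BR mice, groups of eight to ten, given compound ip as aqueous solution 15 min before transcorneal electroshock (50 mA, 0.2 s). End point was abolition of tonic hind-limb extension; quantal ED50 derived by Litchfield-Wilcoxon.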

[7] = HPLC capacity factor (k'); assay type: ADME
Mus musculus [8] = test: Compound was evaluated in vivo for reserpine hypothermia after oral administration in mouse. Minimum active dose was reported; Inactive; assay type: functional, organism-based
How it was run: (§3)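 Male HLa (ICR) BR mice, 18-24 g, in groups of eight; reserpine 5 mg/kg ip given 2 h before oral test compound as aqueous solution. Rectal temperature taken hourly; 1-4-h hypothermia assessed by analysis of variance.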

Mus musculus [9] = species: Mus musculus; test: Evaluated for antagonism of reserpine induced hypothermia;I= Inactive; assay type: functional, organism-based; how it was run: as §3
Mus musculus [10] = species: Mus musculus; test: Compound was evaluated for maximal electroshock antagonism (MES) against mice; assay type: functional
How it was run: (§4)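 Male HLa (ICR) BR mice, groups of eight to ten, dosed ip (aqueous solution) 15 min before transcorneal electroshock (50 mA, 0.2 s). End point: abolition of tonic hind-limb extension; quantal ED50 by Litchfield-Wilcoxon.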

Mus musculus [11] = test: Compound was evaluated in vivo for reserpine hypothermia after oral administration in mouse. Minimum active dose was reported, with the percent reversal at 10 mg/kg; I=inactive; assay type: functional, organism-based; set-up: dose 10 mg/kg; how it was run: as §3
Mus musculus [12] = species: Mus musculus; test: Mouse behavior activity was determined; Dwk=Depressant (Weak); assay type: functional, organism-based
How it was run: (§5)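 Male Simonsen (ICR) fBR mice, 18-24 g, groups of three, given 3, 10, 30, 100, 300 or 1000 mg/kg ip as aqueous solution and observed for behavioral profile; deaths followed up to 7 days.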

Mus musculus [13] = species: Mus musculus; test: Compound was evaluated for antagonism of reserpine induced hypothermia; I=inactive; assay type: functional, organism-based; how it was run: as §3
Mus musculus [14] = species: Mus musculus; test: Compound was evaluated for maximal electroshock antagonism (MES) against mice; I=inactive; assay type: functional, organism-based; how it was run: as §4
[15] = Lethal dose in mouse, in groups of ten; assay type: toxicity, organism-based; conditions: in vivo
Mus musculus [16] = test: Compound was evaluated in vivo for reserpine hypothermia after oral administration in mouse. Minimum active dose was reported; rigidity was potentiated by compound.; assay type: functional, organism-based; how it was run: as §3
Mus musculus [17] = species: Mus musculus; test: Mouse behavior activity was determined; S-D=Stimulant-Depressant; assay type: functional, organism-based; how it was run: as §5
Mus musculus [18] = species: Mus musculus; test: Evaluated for antagonism of reserpine induced hypothermia; assay type: functional; how it was run: as §3
Mus musculus [19] = species: Mus musculus; test: Mouse behavior activity was determined; Dwk= Depressant Weak.; assay type: functional, organism-based; how it was run: as §5
Mus musculus [20] = species: Mus musculus; test: Compound was evaluated for maximal electroshock antagonism (MES) against mice; Inactive.; assay type: functional, organism-based; how it was run: as §4
Mus musculus [21] = test: Evaluated in vivo for reserpine hypothermia after oral administration in mouse. Minimum active dose was reported; 10-30% reduction; assay type: functional, organism-based; how it was run: as §3
Mus musculus [22] = species: Mus musculus; test: Mouse behavior activity was determined; Dwk=Depressant Weak; assay type: functional, organism-based; how it was run: as §5
Mus musculus [23] = species: Mus musculus; test: Compound was evaluated for maximal electroshock antagonism (MES) against mice; Inactive; assay type: functional, organism-based; how it was run: as §4
Mus musculus [24] = species: Mus musculus; test: Mouse behavior activity was determined; D=Depressant.; assay type: functional, organism-based; how it was run: as §5
Mus musculus [25] = species: Mus musculus; test: Compound was evaluated for maximal electroshock antagonism (MES) against mice;I= Inactive; assay type: functional, organism-based; how it was run: as §4
Mus musculus [26] = species: Mus musculus; test: Compound was evaluated for antagonism of reserpine induced hypothermia;I= Inactive.; assay type: functional, organism-based; how it was run: as §1
Mus musculus [27] = species: Mus musculus; test: Mouse behavior activity was determined; ST= Stimulant, D = Depressant; assay type: functional, organism-based; how it was run: as §5
Mus musculus [28] = species: Mus musculus; test: Compound was evaluated for antagonism of reserpine induced hypothermia; I = inactive; assay type: functional, organism-based; how it was run: as §3
Mus musculus [29] = species: Mus musculus; test: Mouse behavior activity was determined; D=Depressant; assay type: functional, organism-based; how it was run: as §5
Mus musculus [30] = test: Evaluated in vivo for reserpine hypothermia after oral administration in mouse. Minimum active dose was reported; Inactive; assay type: functional, organism-based; how it was run: as §3
Mus musculus [31] = species: Mus musculus; test: Compound was evaluated for antagonism of reserpine induced hypothermia.; assay type: functional; how it was run: as §3
Mus musculus [32] = test: Compound was evaluated for maximal electroshock antagonism (MES) against mice; Inactive at 30 mg/kg; assay type: functional, organism-based; set-up: dose 30 mg/kg; how it was run: as §4
Mus musculus [33] = test: Compound was evaluated in vivo for reserpine hypothermia after oral administration in mouse.; assay type: functional; how it was run: as §3

## CCC1(c2ccccc2)C(=O)NC(=O)NC1=O [PHENOBARBITAL]
Mus musculus [1]
  ED50: 22 mg/kg
Mus musculus [2]
  Mouse behavior activity: Depressant
[3]
  LD50: 222 mg/kg
Mus musculus [4]
  Loss of righting reflex: 107 mg/kg
Mus musculus [5]
  Loss of righting reflex: 60 mg/kg
Mus musculus [6]
  ED50: 15 mg/kg

## COC(=O)NC1=NC(c2ccc(SC)cc2)CN1C (stereo not drawn)
[7]
  Log k': 0.61
Mus musculus [8]
  ED50: inactive
Mus musculus [9]
  HYPO: inactive
Mus musculus [10]
  ED50: 100 mg/kg

## COC(=O)NC1=NC(c2ccc(OC(C)=O)cc2)CN1C (stereo not drawn)
[7]
  Log k': 0.2
Mus musculus [11]
  ED50: inactive
Mus musculus [12]
  Mouse behavior activity: Depressant - weak
Mus musculus [13]
  HYPO: inactive
Mus musculus [14]
  ED50: inactive
[15]
  LD50: 700 mg/kg

## CCOC(=O)NC1=NC(c2ccccc2)CN1C (stereo not drawn)
[7]
  Log k': 0.41
Mus musculus [10]
  ED50: 78 mg/kg
Mus musculus [16]
  P: rigidity was potentiated by compound
Mus musculus [5]
  Loss of righting reflex: 100 mg/kg
Mus musculus [17]
  Mouse behavior activity: Stimulant-Depressant
Mus musculus [18]
  HYPO: <0.5 mg/kg
[15]
  LD50: 200 mg/kg

## COC(=O)NC1=NC(c2ccc(C)cc2)CN1 (stereo not drawn)
[7]
  Log k': 0.3
Mus musculus [19]
  Mouse behavior activity: Depressant - weak
Mus musculus [20]
  ED50: inactive
Mus musculus [18]
  HYPO: >20 mg/kg
[15]
  LD50: > 1000 mg/kg

## CCOC(=O)NC1=NC(c2ccc(C(C)C)cc2)CN1 (stereo not drawn)
[7]
  Log k': 1.3
Mus musculus [21]
  ED50: 10-30% reduction
Mus musculus [9]
  HYPO: inactive
Mus musculus [22]
  Mouse behavior activity: Depressant - weak
Mus musculus [23]
  ED50: inactive
[15]
  LD50: 200 mg/kg

## COC(=O)NC1=NC(c2ccccc2Cl)CN1 (stereo not drawn)
[7]
  Log k': 0.29
Mus musculus [24]
  Mouse behavior activity: Depressant
Mus musculus [10]
  ED50: 50 mg/kg
Mus musculus [5]
  Loss of righting reflex: 200 mg/kg
[15]
  LD50: 500 mg/kg

## CCOC(=O)NC1=NC(c2cccc(Br)c2)CN1 (stereo not drawn)
[7]
  Log k': 0.77
Mus musculus [25]
  ED50: inactive
Mus musculus [18]
  HYPO: <0.5 mg/kg

## CNC1=Nc2ccc(Cl)cc2C(c2ccccc2)=[N+]([O-])C1 [CHLORDIAZEPOXIDE]
Mus musculus [1]
  ED50: 5 mg/kg
Mus musculus [26]
  HYPO: inactive
Mus musculus [2]
  Mouse behavior activity: Depressant
[3]
  LD50: 254 mg/kg
Mus musculus [4]
  Loss of righting reflex: 140 mg/kg
Mus musculus [5]
  Loss of righting reflex: 53 mg/kg

## COC(=O)NC1=NC(c2ccc([S+](C)[O-])cc2)CN1C (stereo not drawn)
[7]
  Log k': -1.03
Mus musculus [8]
  ED50: inactive
Mus musculus [9]
  HYPO: inactive
Mus musculus [22]
  Mouse behavior activity: Depressant Weak
Mus musculus [23]
  ED50: inactive
[15]
  LD50: > 1000 mg/kg

## O=C1NC(=O)C(c2ccccc2)(c2ccccc2)N1 [PHENYTOIN]
Mus musculus [27]
  Mouse behavior activity: Stimulant
Mus musculus [28]
  HYPO: inactive
[3]
  LD50: 700 mg/kg
Mus musculus [6]
  ED50: 6 mg/kg

## COC(=O)NC1=NC(c2ccccc2)CN1C (stereo not drawn)
[7]
  Log k': 0.06
Mus musculus [10]
  ED50: 107 mg/kg
Mus musculus [16]
  P: rigidity was potentiated by compound
Mus musculus [17]
  Mouse behavior activity: Stimulant-Depressant
[15]
  LD50: 200 mg/kg

## COC(=O)NC1=NC(c2ccccc2SC)CN1C (stereo not drawn)
[7]
  Log k': 0.63
Mus musculus [9]
  HYPO: inactive
Mus musculus [29]
  Mouse behavior activity: Depressant
Mus musculus [23]
  ED50: inactive
Mus musculus [5]
  Loss of righting reflex: 70 mg/kg
[15]
  LD50: 200 mg/kg

## CCCCCCc1ccc(C2CN=C(NC(=O)OC)N2)cc1 (stereo not drawn)
[7]
  Log k': 2.28
Mus musculus [9]
  HYPO: inactive
Mus musculus [22]
  Mouse behavior activity: Depressant - weak
Mus musculus [20]
  ED50: inactive
[15]
  LD50: 200 mg/kg

## CCOC(=O)NC1=NC(c2cccc(F)c2)CN1C (stereo not drawn)
[7]
  Log k': 0.51
Mus musculus [30]
  ED50: inactive
Mus musculus [31]
  HYPO: <0.5 mg/kg
Mus musculus [32]
  ED50: inactive

## COC(=O)NC1=NC(c2cccc(F)c2)CN1 (stereo not drawn)
[7]
  Log k': -0.1
Mus musculus [33]
  ED50: 36 mg/kg
Mus musculus [24]
  Mouse behavior activity: Depressant
Mus musculus [10]
  ED50: 70 mg/kg
[15]
  LD50: 200 mg/kg
